Values joined by “and” are separate entries in the source; they are usually repeats but may differ in a detail not shown here. Equal entries are not always repeated. Out of some 2,500 compounds screened, about 460 (18%) were called active. A selection follows. A number with no mark means an inactive call.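 How the source made its calls: active means mean activation above a cutoff of low control average plus 3 SD from the earlier screen (cut at about 12% in these data); inactive means the rest.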
experiment: compound fluorescence interference without thin filaments, confirmation, artefact control for cardiac RTF calcium sensitizer project, biochemical (AID 504382); settings: IANBD fluorescence interference counterscreen, buffer, EC20 Ca2+; at 7.2 µM; hits give high values; scaled: EC20 calcium 0, EC100 calcium 100
Outline: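 timing = compound incubation 15 min at 25 °C before fluorescence reading | technique = fluorescence at 480 nm excitation, 540 nm emission | evaluation = interference relative to controls | replication = triplicate wells per compound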

Row | Structure (SMILES) | fluorescence artifact activation
1 | CC1(C)CC(=O)C2=C(C1)OC(N)=C(C#N)C21CCN(Cc2ccccc2)CC1 | 0.25%
2 | CCn1nnnc1SCC(=O)N1CCCc2ccccc21 | 0.01%
3 | N#Cc1ccccc1OCC(=O)OCC(=O)c1ccc2c(c1)NC(=O)CO2 | 5.5%
4 | Cc1ccc(CNC(=O)c2cc(-c3ccccc3)nn2Cc2cc(C)no2)cc1 | 0.08%
5 | Cc1ccc(NS(=O)(=O)c2ccc(C(=O)N3CCN(c4ncccn4)CC3)cc2)cc1 | 0.15%
6 | N#Cc1ccc(S(=O)(=O)NC2CCCCNC2=O)cc1 (configuration not stated) | 26.9% (active)
7 | O=C1S/C(=C\c2ccc(N3CCOCC3)o2)C(=O)N1Cc1ccc(F)cc1 | -0.07%
8 | CC(C)(C)c1ccc(-c2n[nH]c(=S)n2CC2CCCO2)cc1 (configuration not stated) | 34.7% (active)
9 | CCCCNC(=O)COC(=O)c1c2c(nc3ccccc13)/C(=C\c1cccs1)CC2 | 1.6%
10 | CC1(C)CC(=O)C(CC2CCCCC2=O)C(=O)C1 (configuration not stated) | 0.76%
11 | Cc1ccc(NC(=O)CSc2nnc(-c3cccnc3)s2)cc1 | 258% (active)
12 | O=C(c1ccccn1)N(Cc1cccs1)C1(C(=O)NC2CCCCC2)CCCCC1 | 0.12%
13 | Cc1cc(=O)oc2c3c(cc(OCC(=O)NCc4ccccn4)c12)OC(C)(C)CC3 | 0.25%
14 | C[n+]1ccc(/C=C/c2c[nH]c3ccc(F)cc23)cc1 | 0.16%
15 | CC1CCC(C(C)C)C(OC(=O)Cn2c(-c3ccccc3)[n+](C)c3ccccc32)C1 (configuration not stated) | 0%
16 | Cc1cc(Br)ccc1SCC(=O)OCC(=O)Nc1ccccc1C#N | 0.22%
17 | Cc1cccc(NC(=O)Cn2cnc3ccc(S(=O)(=O)N4CCC(C)CC4)cc3c2=O)n1 | 3.57%
18 | Cc1ccc(C(=O)COC(=O)C2CCC2)cc1 | 7.89%
19 | COc1ccc(/C=C2\Oc3cc(OCC(N)=O)ccc3C2=O)cc1OC | 0.06%
20 | Cc1ccc(S(=O)(=O)Nc2nc3ccccc3nc2NCc2ccco2)cc1 | 2.57%
21 | CC(C)(C)NC(=O)[C@@H]1CN(Cc2cccnc2)CCN1C[C@@H](O)C[C@@H](Cc1ccccc1)C(=O)N[C@H]1c2ccccc2C[C@H]1O | 54.1% (active)
22 | O=C(C1=NN(c2ccccc2)C2C(=O)N(c3ccc(Cl)cc3)C(=O)C12)c1ccccc1 (configuration not stated) | -0.02%
23 | C=CCOc1ccc(/C=C2\SC(=Nc3cccnc3)NC2=O)cc1 | 0.04%
24 | CN(Cc1ccccc1)C(=O)c1cccc(N2C(=O)NC3CC2(C)Oc2ccccc23)c1 (configuration not stated) | 14.2% (active)

Row | Structure (SMILES) | fluorescence artifact activation
25 | CC(COC(=O)c1ccccc1)(COC(=O)c1ccccc1)/[N+]([O-])=C/c1ccccc1 | 9.45%
26 | CN1CCc2c(sc(/N=C/c3cccs3)c2C(N)=O)C1 | -0.06%
27 | O=C(C[n+]1cccc2ccccc21)c1ccccc1 | 0.14%
28 | COc1cc2c3nnc(-c4ccc(F)cc4)c-3cn(Cc3cccc(F)c3)c2cc1OC | 124% (active)
29 | c1ccc(CCCN2CCN(c3ccccc3)CC2)cc1 | 0%
30 | CC(C)CN(C(=O)CCCc1nc2ccccc2c(=O)[nH]1)c1c(N)n(Cc2ccccc2)c(=O)[nH]c1=O | 0.01%
31 | Cc1nccc(-c2cccc(N/N=C(\C#N)C(=O)c3ccccc3)c2)n1 | -0.02%
32 | CCN1/C(=C/C=C2/SC(=Nc3cccc4ncccc34)N(C)C2=O)Sc2ccccc21 | 11.5%
33 | COc1ccc(C(=O)Nn2cnc3scc(-c4cccs4)c3c2=O)c(O)c1 | 7.33%
34 | O=C(C1=C(O)C(=O)N(CCN2CCOCC2)C1c1ccc([N+](=O)[O-])cc1)c1cccs1 (configuration not stated) | 10.2%
35 | COc1ccc(N(C)S(=O)(=O)c2ccc(Cl)c(C(=O)NCCc3ccc(Cl)cc3)c2)cc1 | 35.3% (active)
36 | CCOC(=O)CN1C(=O)S/C(=C/C=C/c2ccc(N(C)C)cc2)C1=O | -0.03%
37 | CCCN1CC=C2C(C#N)=C(N)C(C#N)(C#N)C(c3cccc(OC)c3OC)C2C1 (configuration not stated) | 0.1%
38 | CCC(=O)N(C)CCc1cc2c(c(OC)c1/C=N/NC(=O)c1ccc(Br)cc1)OCO2 | 0.24%
39 | CC1(c2cccc(Br)c2)NC(=O)NC1=O (configuration not stated) | 16.7% (active)
40 | CCCOc1cc(N(CC)CC)ccc1/C=C(/C#N)c1nc2ccc(C)cc2[nH]1 | 12.4% (active)
41 | CCN1/C(=C\c2ccc3cc(C)ccc3[n+]2CC)Sc2cc(C)c(C)cc21 | 0.1%
42 | CN1CCC2(CC1)C1CN(C)CC=C1C(C#N)=C(N)C2(C#N)C#N (configuration not stated) | -0.05% and 6.98%
43 | O=c1[nH]c2ccccc2nc1/C=C(\O)c1cccs1 | 1.76%
44 | COc1cc(OC)c(NC(=O)c2cc3ccccc3cc2O)cc1Cl | 0.48%
45 | O=C(OCCN1CCCCC1)c1ccccc1Br | -0.03%
46 | Cc1cc(C)n(-c2nc3ccccc3nc2Nc2ccc3[nH]c(=O)[nH]c3c2)n1 | 4.66%
47 | O=C(COC(=O)/C=C/c1ccc(Cl)cc1)NCCN1C(=O)CSC1=O | -0.09%
